Assay results of several laboratories.
Compare with care: the assays were run in different laboratories.
NPSR1: Neuropeptide S receptor (NPSR1, Homo sapiens, UniProt Q6W5P4)
TPR: Trypanothione reductase (TPR, Trypanosoma cruzi, UniProt P28593)
PTPN12: Tyrosine-protein phosphatase non-receptor type 12 (PTPN12, Homo sapiens, UniProt Q05209)

| Structure (SMILES) | target | assay | setting | IC50 |
| --- | --- | --- | --- | --- |
| COc1cccc(C2c3c(ncn(-c4ccncc4)c3=N)Oc3ccc4ccccc4c32)c1 (stereo not drawn) | NPSR1 | calcium signal, antagonist | – | 4.38 µM |
| CCN(CC)CCn1c(=N)n(CCOc2ccccc2)c2ccccc21 | TPR | enzyme activity, inhibitor | – | ≤ 10 µM |
| O=S(=O)(Nc1nc2cc(Cl)ccc2o1)c1cc(Cl)ccc1Cl | Fructose-1,6-bisphosphatase 1 (Mus musculus, UniProt Q9QXD6, G27P) | enzyme activity, inhibitor | – | > 100 µM |
| COc1cccc(C2c3c(ncn(-c4ccccc4-c4ccccc4)c3=N)Oc3ccc4ccccc4c32)c1 (stereo not drawn) | NPSR1 | cAMP, antagonist, TR-FRET | – | 38.7 µM |
| Cc1ccc(C(=O)Nc2ccc(S(=O)(=O)O)c3cc(S(=O)(=O)O)cc(S(=O)(=O)O)c23)cc1NC(=O)c1cccc(NC(=O)Nc2cccc(C(=O)Nc3cc(C(=O)Nc4ccc(S(=O)(=O)O)c5cc(S(=O)(=O)O)cc(S(=O)(=O)O)c45)ccc3C)c2)c1 | PTPN12 | enzyme activity, inhibitor, fluorescence | – | 27 µM |
| COc1cccc(C2c3c(ncn(-c4cccc(C)c4)c3=N)Oc3ccc4ccccc4c32)c1 (stereo not drawn) | NPSR1 | cAMP, antagonist, TR-FRET | – | 12.2 µM |
| C=CC(=O)Nc1cc(Nc2nccc(Nc3cc(Cl)c(F)cc3C(C)(C)O)n2)c(OC)cc1N1CC[C@@H](N(C)C)C1 | MAP kinase-interacting serine/threonine-protein kinase 2 (MKNK2, Homo sapiens, UniProt Q9HBH9) | enzyme activity, inhibitor | with preincubation | 1.03 µM |
| CC(C)Cc1sc(N)nc1-c1ccc(P(=O)(O)O)o1 | Fructose-1,6-bisphosphatase 1 (Mus musculus, UniProt Q9QXD6) | enzyme activity, inhibitor | – | 0.3 µM |
| COc1cccc(C2c3c(ncn(-c4ccc(C#N)cc4)c3=N)Oc3ccc4ccccc4c32)c1 (stereo not drawn) | NPSR1 | cAMP, antagonist, TR-FRET | – | 5.52 µM |
| O=C1NC(=O)/C(=C/c2ccc(OCCNc3nc4c(cnn4C4CCCC4)c(=O)[nH]3)c(F)c2)S1 | Dual specificity calcium/calmodulin-dependent 3',5'-cyclic nucleotide phosphodiesterase 1B (Homo sapiens, UniProt Q01064) | enzyme activity, inhibitor | – | 0.0065 µM |
| Cc1cnc(-c2ccc(-c3ccc(NC(=O)Nc4c(F)cc(F)cc4F)cc3F)c3c2C(=O)NC3)[nH]1 | Tyrosine-protein kinase Fgr (FGR, Homo sapiens, UniProt P09769) | enzyme activity, inhibitor | – | 0.01 µM |
| COc1ccc2nc(/N=C3/NC(=O)C(=Cc4ccc(Cl)cc4)S3)sc2c1 | Aldo-keto reductase family 1 member A1 (Rattus norvegicus, UniProt P51635) | enzyme activity, inhibitor, absorbance | pH 7.2 | 18.3 µM |
| CN(C)CCCN1c2ccccc2Sc2ccc(Cl)cc21 | TPR | enzyme activity, inhibitor, absorbance | – | 6.32 µM |
| CO/N=C(\C(=O)N[C@@H]1C(=O)N2C(C(=O)O)=C(COC(C)=O)CS[C@H]12)c1csc(N)n1 | PTPN12 | enzyme activity, inhibitor, fluorescence | – | 70 µM |
| O=C(Nc1ccn(Cc2ccc(O)cc2C(F)(F)F)n1)c1c(F)cccc1F | Short transient receptor potential channel 3 (TRPC3, Homo sapiens, UniProt Q13507) | ion current, inhibitor | – | > 10 µM |
